# Runt-CBFb FRET: blocks binding of human RUNX1 Runt domain to CBFb | hit rate 0.46% among 220,000 | AID 1496 | Cerulean-Runt/Venus-CBFb FRET ratio 530/480, 1 h | inhibition, % at 20 µM;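 active = inhibition over about 50% at 20 µM in the single-dose screen, limit read from the data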;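 note: 0% = DMSO wells and 100% = excess unlabeled CBFb competitor control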
# Target sequence (Q01196 whole entry, looked up, the tested form may be a part): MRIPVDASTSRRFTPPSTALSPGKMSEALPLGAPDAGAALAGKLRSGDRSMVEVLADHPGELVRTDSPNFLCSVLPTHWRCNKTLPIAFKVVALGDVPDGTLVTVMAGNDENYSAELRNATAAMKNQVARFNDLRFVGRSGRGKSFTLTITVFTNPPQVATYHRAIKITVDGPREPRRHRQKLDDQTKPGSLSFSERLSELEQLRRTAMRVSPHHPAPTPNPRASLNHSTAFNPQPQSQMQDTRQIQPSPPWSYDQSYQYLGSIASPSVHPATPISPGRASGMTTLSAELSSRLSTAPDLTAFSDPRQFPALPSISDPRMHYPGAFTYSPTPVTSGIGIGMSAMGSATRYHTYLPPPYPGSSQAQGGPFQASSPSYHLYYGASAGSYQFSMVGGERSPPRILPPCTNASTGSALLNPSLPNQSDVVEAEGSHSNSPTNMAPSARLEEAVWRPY
# Target sequence (Q13951 whole entry, looked up, the tested form may be a part): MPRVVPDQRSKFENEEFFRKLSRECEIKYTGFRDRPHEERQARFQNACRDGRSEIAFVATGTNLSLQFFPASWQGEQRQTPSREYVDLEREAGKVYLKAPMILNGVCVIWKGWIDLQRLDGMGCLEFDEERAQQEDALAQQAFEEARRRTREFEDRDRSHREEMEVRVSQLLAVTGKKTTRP
#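 System: Cerulean-labeled Runt domain protein | Quantity: 100 nM of each labeled protein | Schedule: 1 h compound exposure, room temperature | Detection: Fluorescence energy transfer, 422 nm excitation, 530/480 nm emission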
# Rce1 inh: blocks yeast Ras-converting enzyme; yeast membranes, quenched prenylated peptide cleavage fluorescence; calls only; hit rate 0.27% among 290,000; AID 2563;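 active = fall in fluorescence gain of 50% or more versus controls, with final raw signal at or below 3038400; inconclusive = same 50% fall but final raw signal above 3038400; inactive = fall in fluorescence gain under 50%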;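 note: plate controls were neutral control wells for no effect and wells lacking membranes for full effect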
# Runt-SMMHC FRET: Runt domain-CBFb-SMMHC interaction inhibition. Q01196+Q13951. Cerulean-Runt/Venus-CBFb-SMMHC FRET ratio 530/480, 1 h. inhibition, % at 20 µM. hit rate 0.74% among 220,000. AID 1434;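 active = mean inhibition across duplicate retests at 20 µM reaching about 50%, limit read from the data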;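 note: 0% = DMSO wells and 100% = wells with excess untagged CBFb-SMMHC; inhibitors lower the FRET ratio by blocking Runt binding to CBFb-SMMHC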
# RanGTP-Imp inh: inhibitors of RanGTP-importin-beta interaction, primary screen, biochemical, FRET, CFP-Ran, YFP-importin-beta, homogeneous | hit rate 1.1% among 300,000 | AID 2216 | cell-free CFP-Ran/YFP-importin-beta FRET ratio | inhibition, % (test concentration not listed);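 active = more than half of the replicate wells show a fall in the fluorescence ratio signal beyond about 16%, limit read from the data, passing the limit was not always enough; inconclusive = exactly half of the replicate wells pass the set limit; inactive = fewer than half of replicates pass the limit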;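 note: 0% = DMSO wells and 100% = Ran loaded with GDP instead of GTP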
# Vif imaging: blocks HIV Vif function; HEK293T cells, Vif self-association by quenched fluorescence, imaging, 24 h; inhibition, % at 7.49 µM; AID 602346; hit rate 0.35% among 340,000; in the data active = inhibition above about 50%, passing the limit was not always enough; inconclusive = no clear call, values can overlap the other calls; inactive = below about 31%
# * hit, by the source's call; i = inactive; ? = inconclusive; · = no result given; + = active, no number. The list is not random: actives were taken first. Their share in the collection is about 1.7%.
SMILES,Runt-CBFb FRET,Rce1 inh,Runt-SMMHC FRET,RanGTP-Imp inh,Vif imaging
CN(Cc1ccccc1)S(=O)(=O)c1ccc(N2CCOCC2)nc1,0,i,-4,5,6
N=c1c(C(=O)NCc2ccco2)cc2c(=O)n3ccccc3nc2n1Cc1ccc(Cl)cc1,66*,i,-16,126*,·
O=C(O)c1ccc(N=c2oc3cc(O)ccc3cc2C(=O)NCc2ccccc2)cc1,4,i,88*,169*,-6
CCOc1cc(-c2c(C#N)c(N)nc3c2CCc2ccccc2-3)ccc1O,-3,i,7,0,5
O=C(Nc1ccccc1Br)C1CCN(C(=O)Cc2ccccc2)CC1,0,i,-2,1,3
CC(C)(C)C1CCc2onc(C(=O)O)c2C1 (stereo unspecified),-2,i,0,7,16
COc1cccc(N2CC(O)=C(c3nc4ccccc4c(=O)[nH]3)C2=N)c1,-5,i,-2,2,12
O=C(N/C(=C\c1ccc(Br)cc1)C(=O)N1CCOCC1)c1ccco1,·,i,·,-1,16
COc1ccccc1Nc1nnc(C)c(=O)[nH]1,0,i,-3,0,73*
Cc1c(C(=O)NC(C)c2ccccn2)oc2c(Cl)cccc12 (stereo unspecified),·,·,·,·,-12
COc1ccc(C(=O)NCC(=O)OCC(=O)N2CC(C)OC(C)C2)cc1OC (stereo unspecified),·,·,·,·,10
CNc1sc(C(=O)c2cccs2)c(N)c1-c1nc2ccccc2s1,8,i,76*,-1,-2
CC(=O)c1cccc(NC(=O)Nc2c(C)nn(C)c2C)c1,0,i,-1,63*,-7
CCc1ccc(-c2nc(CS(=O)CC(=O)NCc3ccco3)c(C)o2)cc1 (stereo unspecified),·,i,·,1,-3
O=C(Cc1cc(=O)oc2cc(O)ccc12)NC(Cc1ccc(Cl)cc1)C(=O)O (stereo unspecified),·,?,·,50*,17
CC(C)C(=O)N=C1SC2CS(=O)(=O)CC2N1Cc1ccc(Cl)cc1 (stereo unspecified),0,i,-1,-1,3
CCN1CCc2c(sc(NC(=O)COc3ccccc3)c2C(=O)OC)C1,·,i,·,87*,-4
O=C(N/N=C/c1ccc(O)cc1O)C(=O)N/N=C/c1ccc(O)cc1O,·,i,·,3,62*
CCC1(c2ccccc2)NC(=O)N(CC(=O)Nc2ccc3c(c2)OCO3)C1=O (stereo unspecified),-1,i,2,-2,-1
CN1CCN(NC(=O)c2cc(-c3ccc(Br)s3)nc3ccccc23)CC1,·,i,·,?,12
O=C(CN1CCN(c2ccc(F)cc2)CC1)Nc1ccccc1[N+](=O)[O-],-1,i,-3,5,-1
Cc1ccc(CNc2ccc3c(c2)OCO3)cc1,-33,i,-42,9,63*
CCOc1ccc(/C(C)=N\NC(=O)Cc2ccccc2)cc1,·,i,·,-3,-5
O=C(CN1CCc2ccccc2C1)c1cccs1,1,i,0,25*,7
COc1ccc(S(=O)(=O)N2c3cc(Cl)ccc3Oc3nc4ccccc4nc32)cc1,-5,i,-3,0,58*
SMILES,Runt-CBFb FRET,Rce1 inh,Runt-SMMHC FRET,RanGTP-Imp inh,Vif imaging
Nc1nonc1-n1nnc(C(=O)N/N=C/c2cccc(Cl)c2)c1CSc1ccccc1,0,·,1,-1,3
COc1cc(C(C)=O)ccc1OCC(=O)OC(C)C(=O)c1ccc(F)cc1 (stereo unspecified),·,·,·,·,-1
O=C(CSc1cn[nH]n1)Nc1cccc(C(F)(F)F)c1,·,i,·,3,-4
O=C(Nc1nc(-c2ccccn2)cs1)c1ccc([N+](=O)[O-])o1,31,+,9,3,6
COc1ccc2[nH]c3c(c2c1)CCN1C(=O)C(CC(=O)NCCCn2ccnc2)C[C@H](C(=O)N2CCOCC2)[C@@]31C (stereo partly specified),·,·,·,·,3
CCn1nc(C)cc1C(=O)NC1CC(C)(C)Cc2c1cnn2-c1cccc(F)c1 (stereo unspecified),·,+,·,-4,-6
C=C(C)Cc1c(C)c(C#N)c2nc3ccccc3n2c1NCCCN(C)C,17,i,26,38*,9
COc1ccc(-c2cc(C(F)F)n3ncc(C(=O)NCCCN4CCCC4=O)c3n2)cc1,8,i,23,0,·
Cc1ccc2nc3c(cc(C(N)=S)c(=N)n3CCCOC(C)C)c(=O)n2c1,11,i,41,188*,6
COCCNc1cc(C)c(C#N)c2nc3ccccc3n12,17,i,44,25*,14
Cc1cc(NC(=O)c2ccc(F)cc2)no1,·,i,·,-2,-1
COC(=O)c1cc2c(=O)n3cccc(C)c3nc2n(Cc2cccnc2)c1=N,56*,·,57*,·,·
COC(=O)c1cccc(NC(=O)CSc2nnc(-c3ccco3)o2)c1,·,i,·,1,58*
CC(=O)Nc1cc2c(ccc3ccccc32)oc1=O,-1,i,6,?,1
CN1CCS/C1=C/C=C1/SC(=S)N(Cc2ccccc2)C1=O,-12,i,-27,-2,52*
CCCn1c(O)c(N=NC(=O)CNC(=O)/C=C/c2ccc(OC)cc2)c2ccccc21,·,i,·,2,3
Cc1ccc(C)c(-n2c(-c3ccco3)n[nH]c2=S)c1,·,i,·,15*,-4
COCCN(C(=S)Nc1c(C)cccc1C)C(C)c1cccnc1 (stereo unspecified),2,i,8,0,4
CCOC(=O)C1C(c2ccc(OC)cc2)N(C)OC1(O)C(F)(F)F (stereo unspecified),0,i,2,22*,-4
CCN1C=C(C(=O)OC)C(c2cccc(OC)c2OC)C(C(=O)OC)=C1,21,i,86*,126*,5
Cc1c(Cl)c(=O)oc2cc(OC(C)C)ccc12,-1,i,1,3,3
CC(C)(C)NC(=O)C(c1ccc(O)cc1)N(Cc1ccc2c(c1)OCO2)C(=O)CCl (stereo unspecified),·,·,·,·,80*
Cc1cc(N2C(=O)C3C4C=CC(C4)C3C2=O)ccc1NC(=O)c1cccs1 (stereo unspecified),-1,+,26,-1,12
CCCn1c(C)cc(C(=O)CN2C(=O)c3cccc(N)c3C2=O)c1C,19,·,57*,·,3
Cc1ccc(Nc2cc(C)nc3c(C)cccc23)cc1,·,i,·,1,-5
SMILES,Runt-CBFb FRET,Rce1 inh,Runt-SMMHC FRET,RanGTP-Imp inh,Vif imaging
Cc1cc(C(=O)CN2C(=O)c3ccccc3C2=O)c(C)n1Cc1cccs1,3,i,-6,-2,-2
CCN(CC)c1ccc(/C=N/NC(=O)C(O)(c2ccccc2)c2ccccc2)o1,-7,+,-8,?,·
CS(=O)(=O)N(CC(=O)O)c1ccc(C23CC4CC(CC(C4)C2)C3)cc1,·,i,·,2,-5
Cc1ccc(CCN2C(Nc3ccccc3)=NC[C@@H]2C)cc1,·,·,·,·,-4
Cc1cccn2c(=O)c3cc(C(=O)NC4CCCC4)c(=N)n(C4CCCC4)c3nc12,18,i,63*,180*,·
CCOC(=O)c1cc(-c2ccccc2)sc1NC(=O)C(C)Sc1nnnn1C (stereo unspecified),-6,+,95,-23,-6
